# Data published in ChEMBL document CHEMBL1125520, “Improved brain delivery of AZT using a glycosyl phosphotriester prodrug” (1992).
# What was measured:
# Mus musculus [1] = assay: In Vivo detection in Mice brains after oral administration of 41.63 mg/kg detected in the form of AZT 5`-P after 1 hr; type: functional
# Mus musculus [2] = assay: In Vivo detection of total AZT in Mice brains after oral administration of 41.63 mg/kg after 24 hr; type: functional
# Procedure, shortened: (§1)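 Male Swiss mice (18–20 g) dosed orally with a 3 mM solution in […] vehicle; decapitated at 0.5–48 h. Brains were homogenized in acetonitrile-water (3:1), centrifuged at 6000g for 40 min at 4 °C, lyophilized, redissolved in water and filtered (0.45 µm). Reversed-phase C18 column-switching HPLC with diode-array detection; standard spiking; vehicle-fed controls. Three mice per point, triplicates.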
# Mus musculus [3] = assay: In Vivo detection of total AZT in Mice brains after oral administration of 41.63 mg/kg after 0.5 hr; type: functional; procedure, shortened: as §1
# Mus musculus [4] = assay: In Vivo detection in Mice plasma after oral administration of 41.63 mg/kg detected in the form of AZT 5`-P after 8 hr; type: functional, organism-based; design: dose 41.63 mg/kg
# Mus musculus [5] = assay: In Vivo detection in Mice brains after oral administration of 41.63 mg/kg detected in the form of AZT 5`-P after 2 hr; type: functional
# Mus musculus [6] = assay: In Vivo detection in Mice brains after oral administration of 58.33 mg/kg detected in the form of AZT after 1 hr; type: functional
# Mus musculus [7] = assay: In Vivo detection in Mice brains after oral administration of 58.33 mg/kg detected in the form of AZT after 4 hr; type: functional
# Mus musculus [8] = assay: In Vivo detection in Mice brains after oral administration of 58.33 mg/kg detected in the form of AZT phosphodiester 2 after 48 hr; type: functional
# Mus musculus [9] = assay: In Vivo detection in Mice brains after oral administration of 58.33 mg/kg detected in the form of AZT phosphodiester 3 after 4 hr; type: functional
# Mus musculus [10] = assay: In Vivo detection in Mice brains after oral administration of 58.33 mg/kg detected in the form of AZT phosphodiester 3 after 8 hr; type: functional
# Mus musculus [11] = assay: In Vivo detection of total AZT in Mice plasma after oral administration of 58.33 mg/kg after 4 hr; type: functional, organism-based; design: dose 58.33 mg/kg
# Procedure, shortened: (§2)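 Male Swiss mice (18–20 g, six weeks old) given the test substance or vehicle ([…]) by gavage as a 3 mM solution (1.5 µmol/mouse). Aortic blood was collected into heparinized tubes at 0.5–48 h and centrifuged at 13000g for 10 min. Plasma was stored at -22 °C and analysed by HPLC. Three mice were used per time point, in triplicate. Values were not corrected for recovery.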
# Mus musculus [12] = assay: In Vivo detection in Mice plasma after oral administration of 58.33 mg/kg detected in the form of AZT after 1 hr; type: functional, organism-based; design: dose 58.33 mg/kg
# Mus musculus [13] = assay: In Vivo detection in Mice plasma after oral administration of 58.33 mg/kg detected in the form of AZT phosphodiester 2 after 2 hr; type: functional, organism-based; design: dose 58.33 mg/kg; procedure, shortened: as §2
# Mus musculus [14] = assay: In Vivo detection of total AZT in Mice plasma after oral administration of 58.33 mg/kg after 2 hr; type: functional, organism-based; design: dose 58.33 mg/kg; procedure, shortened: as §2
# Mus musculus [15] = assay: In Vivo detection in Mice plasma after oral administration of 58.33 mg/kg detected in the form of AZT 5`-P after 24 hr; type: functional, organism-based; design: dose 58.33 mg/kg
Compound,Brain content (Mus musculus [1]),Brain content (Mus musculus [2]),Brain content (Mus musculus [3]),Plasma content (Mus musculus [4]),Brain content (Mus musculus [5]),Brain content (Mus musculus [6]),Brain content (Mus musculus [7]),Brain content (Mus musculus [8]),Brain content (Mus musculus [9]),Brain content (Mus musculus [10]),Plasma content (Mus musculus [11]),Plasma content (Mus musculus [12]),Plasma content (Mus musculus [13]),Plasma content (Mus musculus [14]),Plasma content (Mus musculus [15])
Cc1cn([C@H]2C[C@H](N=[N+]=[N-])[C@@H](COP(=O)(O)OCCO[C@H]3O[C@H](CO)[C@@H](O)[C@H](O)[C@@H]3O)O2)c(=O)[nH]c1=O,79.3 nmol/g,61.8 nM ml-1,38.6 nM ml-1,5.7 nM ml-1,19.8 nM ml-1,,,,,,,,,,
CCCCCCCCCCCCCCCCOP(=O)(OCCO[C@H]1O[C@H](CO)[C@@H](O)[C@H](O)[C@@H]1O)OCC1OC(n2cc(C)c(=O)[nH]c2=O)CC1N=[N+]=[N-] (stereo not given in full),,,,,,1.5 nmol/g,1 nmol/g,3.8 nmol/g,0 nM ml-1,0 nM ml-1,5.3 nM ml-1,1.3 nM ml-1,0 nM ml-1,5.4 nM ml-1,28.5 nM ml-1
